The campaign covered roughly 310,000 compounds. About 1,400 (0.45%) were called active.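 How the source made its calls: active means calcium response B-score plate-corrected fluorescence ratio at least 3 library SD, with starting fluorescence B-score inside 5 SD; inactive means the rest.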 This excerpt belongs to a sample that is enriched for actives.

Mas-related G-protein coupled receptor member X1 (Homo sapiens), sequence (Q96LB2 whole entry, looked up): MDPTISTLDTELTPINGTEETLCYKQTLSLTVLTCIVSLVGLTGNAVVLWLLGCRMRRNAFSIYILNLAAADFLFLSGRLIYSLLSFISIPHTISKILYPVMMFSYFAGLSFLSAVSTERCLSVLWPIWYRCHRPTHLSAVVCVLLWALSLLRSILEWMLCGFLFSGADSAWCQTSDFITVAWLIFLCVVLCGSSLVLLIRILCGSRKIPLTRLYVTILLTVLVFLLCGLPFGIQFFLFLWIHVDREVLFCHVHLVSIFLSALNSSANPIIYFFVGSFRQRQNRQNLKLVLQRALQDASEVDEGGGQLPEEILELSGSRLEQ

In this experiment the target is Mas-related G-protein coupled receptor member X1 (Homo sapiens) (UniProt Q96LB2). Kind of experiment: MrgX1 activation via calcium signaling – HEK293 cells, Fluo-4 calcium flux, primary screen (AID 588627).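 On B-score: B-score of the peak-minus-trough calcium fluorescence change over baseline.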 The following applies: Fluo-4 calcium fluorescence, agonist mode, at 10 µM; stronger effect = higher value. The method in brief:
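Test system: Stable human MrgX1 HEK293 cell line | Schedule: Overnight plating before 1 h dye loading | Read-out basis: Baseline-normalised fluorescence change ratio, B-scored | Detection: Kinetic calcium dye fluorescence, Fluo-4 NW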
With `COCCCNc1nc2ccccc2nc1NS(=O)(=O)c1ccc(F)cc1`, the B-score result is “inactive”. With `N=C(N)SCc1cccc2ccccc12`, the B-score was 36.5 (active). Next, `Cc1onc(-c2c(Cl)cccc2Cl)c1C(=O)NNC(=O)c1c(-c2c(Cl)cccc2Cl)noc1C`: “inactive”; `O=C(c1cc(C(=O)N2CCN(c3ccc(F)cc3)CC2)cc([N+](=O)[O-])c1)N1CCN(c2ccc(F)cc2)CC1`: “inactive”; `Cc1ccc(S(=O)(=O)N(CC(=O)NN=C2CCN(C)CC2)c2ccc(F)cc2)cc1`: “inactive”.

For `COc1ccc(N(CC(=O)N2CCCCCC2)S(=O)(=O)c2ccccc2)cc1`, the B-score result was “inactive”. Next, `Cc1sc2ncn(CC(=O)NCCN(C)C)c(=O)c2c1S(=O)(=O)N1CCC(C)CC1`: “inactive”; `COc1cc(/C=C2/C(=O)NN(c3cccc(Cl)c3)C2=O)cc(Br)c1O`: 45.3 (active). Next, `C/C(=N\NC(=O)c1ccc2ccccc2c1)c1cccnc1`: “inactive”. Next, `COC(=O)c1cc(S(=O)(=O)N2CCC(C(N)=O)CC2)oc1C`: “inactive”. As to `CNC(=S)N1CCC(NC(=O)C(Cc2ccc(F)cc2)NC(C)=O)CC1` (configuration not stated), the B-score result is “inactive”.

As for `O=C(Cc1ccc(Cl)c(Cl)c1)Nc1ccc(SC(F)F)cc1`, the B-score entry is “inactive”.

Regarding `O=C(NCCN1CCOCC1)c1cc(-c2cccs2)nc2ccccc12`, the B-score result is “inactive”. As to `CCn1c(SCc2ccccc2)nc2c(c1=O)SCC2`, the B-score entry is “inactive”.

With `CCOC(=O)c1[nH]c2ccc(C)cc2c1N=C(C)N(C)C`, the B-score was 44.7 (active). Next, `COc1ccc(C(=O)NNC(=S)NC(=O)c2ccccc2[N+](=O)[O-])cc1`: “inactive”. Next, `CC(C)C(=O)NCC(c1cccs1)S(=O)(=O)c1ccc(F)cc1` (configuration not stated): “inactive”; `CC(=O)N1c2ccccc2N(Cc2ccc([N+](=O)[O-])cc2)C(=O)C1(C)C`: “inactive”.

In the case of `CCOC(=O)/C(=N\Nc1ccccc1[N+](=O)[O-])c1csc(Nc2ccccc2)n1`, the B-score entry is “inactive”. Regarding `Cc1ccnc(-n2sc3ccccc3c2=O)n1`, the B-score is 37 (active).

For `CC(C)COC(=O)c1ccc(NC(=O)C2C3C=CC(C3)C2C(=O)O)cc1` (configuration not stated), the B-score entry was “inactive”. To `C#CCOCCOCCOCCNc1nc(N2CCN(C(=O)CCCCCCCCCCNC(=O)Cn3cc(CCCCCN)nn3)CC2)nc(N2CCN(C(=O)CCCCCCCCCCNC(=O)[C@H](CO)n3cc(CCCSC)nn3)CC2)n1` belongs “inactive”. To `O=C(N/N=C/c1cc(Cl)cc([N+](=O)[O-])c1O)C(O)(c1ccccc1)c1ccccc1` belongs 36.2 (active); to `Cc1onc(-c2ccccc2)c1C(=O)Nc1ccccc1C#N`, “inactive”; to `CC(C)OC(=O)CN1C(=O)C(=O)c2ccccc21`, “inactive”. To `COC(=O)c1ccc(NC(=O)CN(c2ccc(C)cc2)S(=O)(=O)c2c(C)n[nH]c2C)cc1` belongs “inactive”; to `COCCCNC(=O)CN1C(=O)CSc2ccc(S(=O)(=O)N3CCOCC3)cc21`, “inactive”; to `CC(=O)Nc1nc2c(s1)C(=O)NCC(C)(C)C2`, “inactive”.

For `Cc1cc2oc3ccc(NCCC4CCCN4C)cc3c(=O)c2cc1C` (configuration not stated), the B-score is 27.5 (active). Next, `COc1ccc(S(=O)(=O)N2CCN(c3ncnc4c(-c5ccccc5)nsc34)CC2)cc1`: “inactive”; `COC(=O)c1ccc(C2C3=C(Nc4nnnn42)c2ccccc2OC3)cc1` (configuration not stated): 27.7 (active). To `CN(c1cccc(NC(=O)Nc2ccc(Cl)cc2)c1)S(C)(=O)=O` belongs “inactive”.

As for `CC1CCCCC1NC(=O)CN1CCC(O)(c2ccc3c(c2)OCO3)CC1` (configuration not stated), the B-score entry is “inactive”. Next, `COc1ccnc(Oc2ccccc2)n1`: “inactive”; `CCN(CC)c1ccc2oc(=O)c(C)nc2c1`: 27 (active). To `Cc1nc2ccccn2c(=O)c1NC(=O)c1cccs1` belongs “inactive”; to `CC(C)C(=O)Nc1cccc(NC(=S)NC(=O)C(c2ccccc2)c2ccccc2)c1`, “inactive”. Next, `O=C(Nc1ccccc1N1CCOCC1)c1ccc(OCc2cscn2)cc1`: “inactive”. On to `O=C(NCCC1CCCCN1S(=O)(=O)c1ccc(F)cc1)C(=O)NC1CC1` (configuration not stated), for which the B-score result is “inactive”. For the molecule `c1ccc(-n2cccc2)c(N2CCCCC2)c1`, the B-score entry was “inactive”. To `O=C(/C=C/c1ccc(Cl)c([N+](=O)[O-])c1)c1ccc(O)cc1` belongs “inactive”; to `Cc1ccsc1C1C(C#N)=C(N)OC2=C1C(=O)CC(C)(C)C2` (configuration not stated), “inactive”; to `CC(=O)c1c(O)cc2n(c1=O)-c1ccc(Cl)cc1C2(C)C`, “inactive”. Next, `COc1cc(/C=C(\C#N)c2nc3ccccc3[nH]2)ccc1O`: 58.8 (active); `CN(C)Cc1c(C#N)c2ccccc2n1C`: “inactive”. In the case of `O=C(COC(=O)c1ccc(O)cc1)Nc1nccs1`, the B-score entry was “inactive”. To `CS(=O)(=O)N(CC(=O)N1CCCC1)Cc1ccccc1` belongs “inactive”; to `O=C1/C(=C\c2ccsc2)NC(=S)N1c1ccccc1`, “inactive”; to `CCOc1cccc(OCCCOc2cccc3cccnc23)c1`, “inactive”. To `Cc1ccc(NC2(C#N)C(=O)Nc3ccccc32)cc1` (configuration not stated) belongs 45 (active); to `CCOc1ccc(C(c2c(C)[nH][nH]c2=O)c2c(C)[nH][nH]c2=O)cc1OCC`, “inactive”.

For `Nc1ccccc1SC(C[N+](=O)[O-])c1ccccc1` (configuration not stated), the B-score is 28.1 (active).

Consider `CN(C)/C(=N\OC(=O)c1ccccc1)c1nonc1N`, for which the B-score result was “inactive”. Next, `CC(=O)Nc1ccc(NC(=O)CS(=O)(=O)c2cn(CC(=O)N3CCCCC3)c3ccccc23)cc1`: “inactive”; `O=C1c2ccccc2C(=O)N1c1cccc2ccccc12`: “inactive”; `N#C/C(=C/c1ccc(N2CCCCC2)o1)C(=O)NCCc1c[nH]c2ccccc12`: 37.2 (active). In the case of `COc1ccc(Nc2ncc(C(=O)N3CCN(c4ccccc4OC)CC3)c3ccccc23)cc1`, the B-score entry is “inactive”. Next, `Cc1cc(=O)oc2c3c(cc(OCC(=O)N[C@H](C(=O)O)c4ccccc4)c12)OC(C)(C)CC3`: “inactive”; `O=C1Nc2cc(C(=O)N3CCN(c4ccc(F)cc4)CC3)ccc2NC1CSCc1cccc(F)c1` (configuration not stated): 28.7 (active). Next, `CC(C)(C)N(Cc1ccccc1)C(=O)c1ccncc1`: “inactive”; `OCCN(Cc1ccccc1)Cc1ccc(Cl)cc1`: “inactive”. Next, `CCCc1[nH]nc2c1C(c1ccc(Br)s1)C(C#N)=C(N)O2` (configuration not stated): 26.9 (active); `CN1CCN(/N=C/c2ccc(C#N)cc2)CC1`: “inactive”; `OC(C#CCN1CCOCC1)(c1ccccc1)C1CCCCC1` (configuration not stated): “inactive”.

Turning to `CCOC(=O)c1[nH]c2ccccc2c1N=C(C)N(CC)CC`, the B-score result is “inactive”. To `O=C(COC(=O)/C=C/c1cccc(Cl)c1)NCCc1ccccc1` belongs “inactive”; to `CCN(CC)C(=O)CSC(Nc1cccc(F)c1)=C(C#N)C#N`, 39.4 (active); to `Cc1ccc(C(=O)C[n+]2cc(-c3ccccc3)n3c2CCCCC3)cc1`, “inactive”. To `CCCCn1c(N)c(N(CC(C)C)C(=O)CSc2ccc([N+](=O)[O-])cc2)c(=O)[nH]c1=O` belongs “inactive”.

`O=C1C(=O)N(c2ccccc2)c2ccccc21`: the B-score is 29.6 (active).

Consider `COc1ccc(OC)c(C(=O)c2ccc(Cl)cc2)c1`, for which the B-score was 29.4 (active). Take `COc1ccc2c(c1)O/C(=C\c1ccccc1O)C2=O`: the B-score result is “inactive”. Consider `CCOc1c(Nc2cccc(Cl)c2)c(=O)c1=O`, for which the B-score entry is “inactive”. For `CC(Oc1ccc2ccccc2c1)C(=O)NNC(=S)NC(=O)c1ccco1` (configuration not stated), the B-score was 69.9 (active). Next, `COC(=O)C1=C(C(=O)c2ccc(C)cc2)C(c2ccccc2)n2nnnc2N1` (configuration not stated): “inactive”. `O=C(C[n+]1ccc2c(c1)nnn2-c1ccccc1)c1ccc(Cl)cc1`: the B-score entry is “inactive”. Take `COc1ccc(C(=O)NC(=S)NNC(=O)CCc2ccccc2)cc1`: the B-score was 107 (active). To `Cc1ccc(-c2ccc(/C=N/NC(=O)CN3CCOCC3)o2)cc1[N+](=O)[O-]` belongs “inactive”. To `C=CCn1c(=NC(=O)c2cccs2)sc2cc(NC(C)=O)ccc21` belongs “inactive”; to `CS(=O)(=O)N1CCc2cc(C(=O)Nc3ccccc3Br)ccc21`, “inactive”; to `COc1cc(SC#N)ccc1N=Cc1c(C)[nH]n(-c2ccc(C)cc2)c1=O`, “inactive”. Take `Cc1cccc(-c2nc3c(c(SCC(=O)N4CCOCC4)n2)CCCC3)c1`: the B-score result is “inactive”. Next, `COc1ccc(CCNC(=O)C(=O)NCC2OCCN2S(=O)(=O)c2ccc(F)cc2)cc1OC` (configuration not stated): “inactive”. Next, `S=C1Nc2cc(Cl)ccc2Sc2ccccc21`: “inactive”; `CN(C)C(=O)N=NC(=O)N(C)C`: “inactive”. Consider `CCC(=O)c1cn(CCOc2ccccc2OC)c2ccccc12`, for which the B-score result is “inactive”.

On to `Cc1onc(-c2ccccc2)c1C(=O)NNC(=S)NC(=O)c1ccc(F)cc1`, for which the B-score was 126 (active). Next, `CCCOc1ccc(Cn2ccnc2)cc1[N+](=O)[O-]`: “inactive”; `Cc1ccc(-c2nn(-c3ccccc3)cc2/C=C2\SC(=S)N(CCCCCC(=O)O)C2=O)o1`: “inactive”; `O=C(N/C(=C/c1ccc(Cl)cc1)C(=O)N1CCCCC1)c1ccco1`: “inactive”. Regarding `CCNC(=O)CCc1nc(-c2ccc(C(C)(C)C)cc2)no1`, the B-score result is “inactive”. Regarding `CCCC1OC23CCCCC2C(C#N)(C#N)C1(C#N)C(=N)O3` (configuration not stated), the B-score entry was “inactive”.

`CCOC(=O)C1CCN(C(=O)C2(NC(=O)Nc3cccc(F)c3)CCCCC2)CC1`: the B-score result was “inactive”. Next, `CN(CCc1ccccn1)C(=O)c1ccc(OC2CCN(CCc3ccccc3)CC2)cc1`: “inactive”; `Cc1ccc2c(c1)C1CN(C)CCC1N2S(=O)(=O)c1ccc(Oc2ccc([N+](=O)[O-])cc2)cc1` (configuration not stated): “inactive”. Next, `Cc1c(CN2CC[C@@H](N3CCN(c4ccccn4)CC3)[C@H](O)C2)[nH]c2ccc(F)cc12`: “inactive”; `COc1ccc(OCCCC(=O)OC(C)C(=O)Nc2ccccc2[N+](=O)[O-])cc1` (configuration not stated): “inactive”; `CC(C)CN(Cc1c(O)ccc2c(=O)c(-c3ccccc3)coc12)CC(C)C`: “inactive”. For the molecule `NC(N)=N/N=C/c1ccc(Cl)c([N+](=O)[O-])c1`, the B-score is 28.4 (active). As for `COc1ccc(C)cc1N(CC(=O)N1CCCC1)S(=O)(=O)c1ccccc1`, the B-score entry was “inactive”. Next, `CCc1noc(C)c1C(=O)NNC(=O)c1ccc(F)cc1`: “inactive”; `C[n+]1ccc(/C=C/c2c[nH]c3ccccc23)cc1`: “inactive”.

On to `O=C(Cc1csc(Nc2nc(=S)[nH]c3ccccc23)n1)NCCCN1CCN(c2cccc(Cl)c2)CC1`, for which the B-score entry is “inactive”.

On to `CC1CN(C(=O)COC(=O)c2cccc(NS(=O)(=O)c3ccccc3)c2)CC(C)O1` (configuration not stated), for which the B-score result was “inactive”.

Take `CN(C)c1ccc(CNC(=O)CN2C(=O)COc3ccc(S(=O)(=O)N4CCCC4)cc32)cc1`: the B-score entry was “inactive”.

For the molecule `COc1ccccc1CCNS(=O)(=O)c1cn(C)nc1C`, the B-score entry was “inactive”. Turning to `O=C1CCCc2c1nc(-c1cccc(Cl)c1)n2O`, the B-score entry was “inactive”.

(Values after PubChem BioAssay AID588627 (Johns Hopkins Ion Channel Center, 2011).)
